# Results from ChEMBL document CHEMBL2150988, “Preparation and optimization of new 4-(morpholin-4-yl)-(6-oxo-1,6-dihydropyrimidin-2-yl)amide derivatives as PI3Kβ inhibitors” (Bioorg Med Chem Lett, 2012).
# Tests used:
# [1] = Drug metabolism in human liver microsomes after 20 mins; format: ADME, Microsome; details: read-out: Drug metabolism
# In short: (§1)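 Liver microsomes (human or mouse) incubated with compound for 20 min; %lability reported as % of compound metabolized.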
# Cytochrome P450 3A4 = Cytochrome P450 3A4 (Homo sapiens, UniProt P08684); assay: Inhibition of human recombinant CYP3A4; format: ADME
# Sequence of Cytochrome P450 3A4 (P08684 whole entry): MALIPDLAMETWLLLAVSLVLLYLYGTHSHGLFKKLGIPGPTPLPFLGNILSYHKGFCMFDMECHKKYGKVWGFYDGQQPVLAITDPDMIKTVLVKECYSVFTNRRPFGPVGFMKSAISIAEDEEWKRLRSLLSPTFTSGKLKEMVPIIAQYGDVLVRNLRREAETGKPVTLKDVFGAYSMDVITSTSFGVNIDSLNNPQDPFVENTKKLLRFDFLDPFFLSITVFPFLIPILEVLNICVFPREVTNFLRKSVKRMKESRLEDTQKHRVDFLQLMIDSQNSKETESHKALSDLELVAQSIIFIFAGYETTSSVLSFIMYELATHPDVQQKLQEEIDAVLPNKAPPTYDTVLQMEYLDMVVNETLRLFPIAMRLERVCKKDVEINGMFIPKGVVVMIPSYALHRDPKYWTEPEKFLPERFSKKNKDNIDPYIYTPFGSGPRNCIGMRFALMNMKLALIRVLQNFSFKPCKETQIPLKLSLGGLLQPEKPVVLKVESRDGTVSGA
# [2] = Equilibrium solubility of the compound in phosphate buffer at pH 7.4 after 16 hrs by HPLC analysis; format: physicochemical
# [3] = Inhibition of Akt phosphorylation at S473 in PTEN deficient human PC3 cells; format: cell-based; details: PC-3
# [4] = molecular target: Serine/threonine-protein kinase mTOR (Homo sapiens, UniProt P42345); assay: Inhibition of mTOR
# [5] = Drug metabolism in mouse liver microsomes after 20 mins; format: ADME, Microsome; details: read-out: Drug metabolism; in short: as §1
# [6] = molecular target: Phosphatidylinositol 4,5-bisphosphate 3-kinase catalytic subunit gamma isoform (Homo sapiens, UniProt P48736); assay: Inhibition of PI3Kgamma
# Sequence of Phosphatidylinositol 4,5-bisphosphate 3-kinase catalytic subunit gamma isoform (P48736 whole entry, canonical isoform): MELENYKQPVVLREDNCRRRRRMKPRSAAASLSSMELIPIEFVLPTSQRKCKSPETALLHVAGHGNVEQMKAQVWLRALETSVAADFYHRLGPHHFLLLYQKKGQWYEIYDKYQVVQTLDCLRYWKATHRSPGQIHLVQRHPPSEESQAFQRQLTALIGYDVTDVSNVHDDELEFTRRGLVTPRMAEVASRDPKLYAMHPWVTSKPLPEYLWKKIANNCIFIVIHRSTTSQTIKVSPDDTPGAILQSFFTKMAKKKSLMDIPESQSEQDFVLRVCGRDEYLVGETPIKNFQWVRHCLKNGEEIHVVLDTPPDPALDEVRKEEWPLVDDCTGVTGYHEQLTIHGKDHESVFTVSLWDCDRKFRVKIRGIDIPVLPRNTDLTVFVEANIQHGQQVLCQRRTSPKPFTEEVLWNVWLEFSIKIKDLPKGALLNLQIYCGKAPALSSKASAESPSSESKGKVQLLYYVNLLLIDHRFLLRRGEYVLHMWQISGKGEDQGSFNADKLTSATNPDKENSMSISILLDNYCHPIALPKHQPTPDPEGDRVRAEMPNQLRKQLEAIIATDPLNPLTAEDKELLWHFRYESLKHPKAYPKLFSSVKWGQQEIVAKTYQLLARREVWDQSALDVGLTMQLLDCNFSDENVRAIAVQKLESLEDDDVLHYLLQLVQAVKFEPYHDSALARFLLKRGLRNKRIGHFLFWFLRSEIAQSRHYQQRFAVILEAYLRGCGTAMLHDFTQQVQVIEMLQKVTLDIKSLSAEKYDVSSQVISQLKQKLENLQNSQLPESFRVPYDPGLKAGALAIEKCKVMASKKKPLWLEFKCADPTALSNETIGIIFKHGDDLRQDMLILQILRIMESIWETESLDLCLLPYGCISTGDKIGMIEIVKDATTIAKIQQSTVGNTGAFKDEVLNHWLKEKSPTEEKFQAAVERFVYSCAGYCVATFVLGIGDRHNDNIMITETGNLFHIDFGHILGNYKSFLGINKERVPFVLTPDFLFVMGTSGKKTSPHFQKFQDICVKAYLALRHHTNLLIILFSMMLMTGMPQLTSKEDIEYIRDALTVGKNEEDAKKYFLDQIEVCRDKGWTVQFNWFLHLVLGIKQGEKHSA
# [7] = Apparent permeability across human Caco2/TC7 cells; format: ADME, cell-based; details: Caco-2
# In short: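 Caco-2 TC7 clone monolayers; transport measured in both apical-to-basolateral and basolateral-to-apical directions, giving Papp (nm/s) and an efflux ratio.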
# [8] = molecular target: Phosphatidylinositol 4,5-bisphosphate 3-kinase catalytic subunit beta isoform (Homo sapiens, UniProt P42338); assay: Inhibition of PI3Kbeta
# Sequence of Phosphatidylinositol 4,5-bisphosphate 3-kinase catalytic subunit beta isoform (P42338 whole entry, canonical isoform): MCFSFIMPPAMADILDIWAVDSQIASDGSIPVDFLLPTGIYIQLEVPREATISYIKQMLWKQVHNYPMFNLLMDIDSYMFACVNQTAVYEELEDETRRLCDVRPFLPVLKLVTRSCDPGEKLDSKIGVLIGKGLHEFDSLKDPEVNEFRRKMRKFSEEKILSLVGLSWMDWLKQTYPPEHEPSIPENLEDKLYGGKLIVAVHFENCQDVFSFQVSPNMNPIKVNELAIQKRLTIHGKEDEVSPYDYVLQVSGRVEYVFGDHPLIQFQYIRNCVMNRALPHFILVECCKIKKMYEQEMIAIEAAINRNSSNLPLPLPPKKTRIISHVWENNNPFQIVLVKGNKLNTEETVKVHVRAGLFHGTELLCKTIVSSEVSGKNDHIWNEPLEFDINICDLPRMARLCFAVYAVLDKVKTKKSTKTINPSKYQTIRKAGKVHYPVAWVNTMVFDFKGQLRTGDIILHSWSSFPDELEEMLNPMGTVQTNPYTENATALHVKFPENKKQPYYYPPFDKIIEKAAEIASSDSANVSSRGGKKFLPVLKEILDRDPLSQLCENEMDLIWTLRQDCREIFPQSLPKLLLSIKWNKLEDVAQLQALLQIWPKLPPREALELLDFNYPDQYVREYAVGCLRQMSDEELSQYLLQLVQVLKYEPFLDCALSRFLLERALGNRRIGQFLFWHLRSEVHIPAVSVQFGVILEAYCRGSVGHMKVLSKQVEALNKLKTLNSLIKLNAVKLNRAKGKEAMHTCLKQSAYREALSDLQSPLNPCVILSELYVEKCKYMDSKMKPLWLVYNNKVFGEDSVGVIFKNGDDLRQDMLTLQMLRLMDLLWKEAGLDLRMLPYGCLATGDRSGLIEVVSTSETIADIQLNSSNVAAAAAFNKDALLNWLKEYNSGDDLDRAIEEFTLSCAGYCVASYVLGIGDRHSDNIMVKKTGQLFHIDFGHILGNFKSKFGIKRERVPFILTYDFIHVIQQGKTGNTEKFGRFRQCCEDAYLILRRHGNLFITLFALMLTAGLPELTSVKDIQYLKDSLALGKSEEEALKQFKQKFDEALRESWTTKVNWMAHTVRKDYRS
# [9] = molecular target: Phosphatidylinositol 4,5-bisphosphate 3-kinase catalytic subunit alpha isoform (Homo sapiens, UniProt P42336); assay: Inhibition of PI3Kalpha
# Sequence of Phosphatidylinositol 4,5-bisphosphate 3-kinase catalytic subunit alpha isoform (P42336 whole entry, canonical isoform): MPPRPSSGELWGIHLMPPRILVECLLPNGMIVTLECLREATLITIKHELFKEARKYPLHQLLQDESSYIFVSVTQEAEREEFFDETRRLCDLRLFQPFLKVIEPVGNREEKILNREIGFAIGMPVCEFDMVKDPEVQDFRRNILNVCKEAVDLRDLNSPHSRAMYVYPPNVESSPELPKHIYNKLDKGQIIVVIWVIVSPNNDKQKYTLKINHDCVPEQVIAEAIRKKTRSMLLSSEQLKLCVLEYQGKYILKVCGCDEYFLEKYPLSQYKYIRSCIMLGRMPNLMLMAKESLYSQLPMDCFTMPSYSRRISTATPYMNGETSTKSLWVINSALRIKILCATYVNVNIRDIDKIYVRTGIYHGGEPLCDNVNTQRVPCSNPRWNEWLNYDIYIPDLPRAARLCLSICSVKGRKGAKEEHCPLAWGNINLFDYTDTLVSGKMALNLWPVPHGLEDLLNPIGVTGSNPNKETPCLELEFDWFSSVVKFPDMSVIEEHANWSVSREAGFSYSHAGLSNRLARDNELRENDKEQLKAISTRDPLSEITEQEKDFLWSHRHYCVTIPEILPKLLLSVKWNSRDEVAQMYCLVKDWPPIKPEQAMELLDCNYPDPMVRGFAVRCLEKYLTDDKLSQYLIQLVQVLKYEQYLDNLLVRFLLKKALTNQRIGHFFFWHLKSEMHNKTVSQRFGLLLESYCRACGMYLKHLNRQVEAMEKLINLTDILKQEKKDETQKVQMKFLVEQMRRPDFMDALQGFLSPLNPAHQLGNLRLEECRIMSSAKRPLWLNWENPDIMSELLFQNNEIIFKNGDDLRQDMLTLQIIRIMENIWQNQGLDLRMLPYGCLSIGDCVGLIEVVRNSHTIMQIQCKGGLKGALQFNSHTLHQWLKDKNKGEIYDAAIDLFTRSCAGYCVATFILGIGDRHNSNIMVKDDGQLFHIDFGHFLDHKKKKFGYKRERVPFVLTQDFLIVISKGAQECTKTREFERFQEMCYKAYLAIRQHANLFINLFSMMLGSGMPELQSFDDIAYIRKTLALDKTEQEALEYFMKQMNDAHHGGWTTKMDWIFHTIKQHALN
# [10] = molecular target: T1, Phosphatidylinositol 4,5-bisphosphate 3-kinase catalytic subunit delta isoform (Homo sapiens, UniProt O00329); assay: Inhibition of PI3Kdelta
# T1 sequence (O00329 whole entry): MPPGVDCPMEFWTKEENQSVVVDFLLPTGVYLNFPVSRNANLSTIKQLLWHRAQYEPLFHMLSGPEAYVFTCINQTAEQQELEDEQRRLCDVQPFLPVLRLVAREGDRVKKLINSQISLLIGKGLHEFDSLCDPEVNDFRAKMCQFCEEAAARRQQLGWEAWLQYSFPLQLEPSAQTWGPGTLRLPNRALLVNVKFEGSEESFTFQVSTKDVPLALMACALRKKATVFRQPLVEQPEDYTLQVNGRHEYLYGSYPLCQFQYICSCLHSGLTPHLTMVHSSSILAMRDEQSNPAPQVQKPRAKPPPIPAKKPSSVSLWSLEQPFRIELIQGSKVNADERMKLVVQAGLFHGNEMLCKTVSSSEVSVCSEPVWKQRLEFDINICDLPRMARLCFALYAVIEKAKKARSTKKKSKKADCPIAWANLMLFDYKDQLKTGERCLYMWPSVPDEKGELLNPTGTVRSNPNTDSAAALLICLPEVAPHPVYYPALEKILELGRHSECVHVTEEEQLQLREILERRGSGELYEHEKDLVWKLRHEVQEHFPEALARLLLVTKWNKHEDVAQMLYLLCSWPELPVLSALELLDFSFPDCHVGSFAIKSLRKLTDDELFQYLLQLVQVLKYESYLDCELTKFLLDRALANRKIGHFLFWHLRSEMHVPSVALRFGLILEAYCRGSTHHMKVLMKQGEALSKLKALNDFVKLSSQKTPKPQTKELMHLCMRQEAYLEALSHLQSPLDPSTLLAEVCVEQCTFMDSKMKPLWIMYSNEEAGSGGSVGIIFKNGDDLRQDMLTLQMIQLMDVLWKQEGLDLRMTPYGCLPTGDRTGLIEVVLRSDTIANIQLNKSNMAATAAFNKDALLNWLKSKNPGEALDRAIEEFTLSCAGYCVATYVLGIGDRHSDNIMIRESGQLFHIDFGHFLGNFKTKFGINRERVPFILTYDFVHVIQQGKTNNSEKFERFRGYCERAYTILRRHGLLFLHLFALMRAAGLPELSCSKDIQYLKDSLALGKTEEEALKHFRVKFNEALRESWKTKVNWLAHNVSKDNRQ
# [11] = Efflux ratio of permeability […] in human Caco2/TC7 cells; format: ADME, cell-based
# In short: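 Caco-2 TC7 clone cells grown as a monolayer; compound transport measured in both directions, apical to basolateral (A–B) and basolateral to apical (B–A); apparent permeability (Papp) read out, and efflux ratio derived from the two directional measurements.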
structure (smiles),measurement,setting,value
O=C(Cc1nc(N2CCOCC2)cc(=O)[nH]1)Nc1ccccc1,metabolised at 20 min,[1],44%
same,IC50,Cytochrome P450 3A4,> 40000 nM
same,solubility thermodynamic at 16 h,[2],73 µM
same,IC50,[3],68 nM
same,IC50,[4],> 10000 nM
same,metabolised at 20 min,[5],4%
same,IC50,[6],> 10000 nM
same,Papp,[7],0.5 ×10⁻⁶ cm/s
O=C(Cc1nc(N2CCOCC2)cc(=O)[nH]1)Nc1ccc(F)c(Br)c1,metabolised at 20 min,[1],42%
same,IC50,Cytochrome P450 3A4,> 40000 nM
same,IC50,[8],26 nM
same,solubility thermodynamic at 16 h,[2],5 µM
same,IC50,[3],38 nM
same,IC50,[9],4140 nM
same,IC50,[10],297 nM
same,metabolised at 20 min,[5],18%
same,IC50,[6],6610 nM
same,Papp,[7],0.8 ×10⁻⁶ cm/s
O=C(Cc1nc(N2CCOCC2)cc(=O)[nH]1)Nc1ccccc1F,IC50,[8],142 nM
same,IC50,[3],349 nM
same,IC50,[9],> 10000 nM
same,IC50,[10],2450 nM
same,IC50,[6],> 10000 nM
O=C(Cc1nc(N2CCOCC2)cc(=O)[nH]1)Nc1cccc(F)c1,metabolised at 20 min,[1],55%
same,IC50,[8],81 nM
same,IC50,[3],74 nM
same,IC50,[9],6220 nM
same,IC50,[10],1110 nM
same,metabolised at 20 min,[5],21%
same,IC50,[6],> 10000 nM
O=C(Cc1nc(N2CCOCC2)cc(=O)[nH]1)Nc1ccc(F)cc1,metabolised at 20 min,[1],24%
same,IC50,Cytochrome P450 3A4,> 40000 nM
same,IC50,[8],13 nM
same,solubility thermodynamic at 16 h,[2],45 µM
same,IC50,[3],31 nM
same,IC50,[9],2870 nM
same,IC50,[10],86 nM
same,metabolised at 20 min,[5],27%
same,IC50,[6],> 10000 nM
same,Papp,[7],0.6 ×10⁻⁶ cm/s
Cc1ccccc1NC(=O)Cc1nc(N2CCOCC2)cc(=O)[nH]1,IC50,[8],236 nM
same,IC50,[3],586 nM
same,IC50,[9],> 10000 nM
same,IC50,[10],4270 nM
same,IC50,[6],> 10000 nM
Cc1cccc(NC(=O)Cc2nc(N3CCOCC3)cc(=O)[nH]2)c1,metabolised at 20 min,[1],80%
same,IC50,[8],17 nM
same,solubility thermodynamic at 16 h,[2],3 µM
same,IC50,[3],45 nM
same,IC50,[9],626 nM
same,IC50,[10],164 nM
same,metabolised at 20 min,[5],54%
same,IC50,[6],7070 nM
same,Papp,[7],1.4 ×10⁻⁶ cm/s
O=C(Cc1nc(N2CCOCC2)cc(=O)[nH]1)Nc1ccc(Cl)cc1,IC50,[8],398 nM
same,IC50,[3],1420 nM
same,IC50,[9],2270 nM
same,IC50,[10],2780 nM
same,IC50,[6],5090 nM
O=C(Cc1nc(N2CCOCC2)cc(=O)[nH]1)Nc1cccc(Cl)c1,metabolised at 20 min,[1],43%
same,IC50,Cytochrome P450 3A4,> 40000 nM
same,IC50,[8],33 nM
same,solubility thermodynamic at 16 h,[2],9 µM
same,IC50,[3],100 nM
same,IC50,[9],2550 nM
same,IC50,[10],278 nM
same,metabolised at 20 min,[5],22%
same,IC50,[6],> 10000 nM
same,Papp,[7],0.8 ×10⁻⁶ cm/s
COc1cccc(NC(=O)Cc2nc(N3CCOCC3)cc(=O)[nH]2)c1,metabolised at 20 min,[1],76%
same,IC50,Cytochrome P450 3A4,> 40000 nM
same,IC50,[8],15 nM
same,solubility thermodynamic at 16 h,[2],38 µM
same,IC50,[3],47 nM
same,IC50,[9],2370 nM
same,IC50,[10],611 nM
same,metabolised at 20 min,[5],47%
same,IC50,[6],> 10000 nM
same,Papp,[7],0.3 ×10⁻⁶ cm/s
O=C(Cc1nc(N2CCOCC2)cc(=O)[nH]1)Nc1cccc(Br)c1,metabolised at 20 min,[1],75%
same,IC50,Cytochrome P450 3A4,> 40000 nM
same,IC50,[8],5 nM
same,Ratio,[11],26
same,solubility thermodynamic at 16 h,[2],6 µM
same,IC50,[3],10 nM
same,IC50,[9],1910 nM
same,IC50,[10],189 nM
same,metabolised at 20 min,[5],38%
same,IC50,[6],> 10000 nM
same,Papp,[7],1.4 ×10⁻⁶ cm/s
O=C(Cc1nc(N2CCOCC2)cc(=O)[nH]1)Nc1ccc(F)c(F)c1,metabolised at 20 min,[1],25%
same,IC50,[8],53 nM
same,solubility thermodynamic at 16 h,[2],3 µM
same,IC50,[3],55 nM
same,IC50,[9],3840 nM
same,IC50,[10],135 nM
same,metabolised at 20 min,[5],11%
same,IC50,[6],> 10000 nM
same,Papp,[7],0.8 ×10⁻⁶ cm/s
Cc1cc(NC(=O)Cc2nc(N3CCOCC3)cc(=O)[nH]2)ccc1F,metabolised at 20 min,[1],91%
same,IC50,Cytochrome P450 3A4,> 40000 nM
same,IC50,[8],6 nM
same,solubility thermodynamic at 16 h,[2],3 µM
same,IC50,[3],71 nM
same,IC50,[9],831 nM
same,IC50,[10],63 nM
same,metabolised at 20 min,[5],60%
same,IC50,[6],8010 nM
same,Papp,[7],0.6 ×10⁻⁶ cm/s
O=C(Cc1nc(N2CCOCC2)cc(=O)[nH]1)Nc1ccc(F)c(Cl)c1,metabolised at 20 min,[1],40%
same,IC50,[8],2 nM
same,solubility thermodynamic at 16 h,[2],3 µM
same,IC50,[3],19 nM
same,IC50,[9],1900 nM
same,IC50,[10],137 nM
same,metabolised at 20 min,[5],14%
same,IC50,[6],6710 nM
same,Papp,[7],0.8 ×10⁻⁶ cm/s
COc1cc(NC(=O)Cc2nc(N3CCOCC3)cc(=O)[nH]2)ccc1F,metabolised at 20 min,[1],71%
same,IC50,Cytochrome P450 3A4,> 40000 nM
same,IC50,[8],3 nM
same,solubility thermodynamic at 16 h,[2],33 µM
same,IC50,[3],98 nM
same,IC50,[9],3460 nM
same,IC50,[10],148 nM
same,metabolised at 20 min,[5],28%
same,IC50,[6],> 10000 nM
same,Papp,[7],0.2 ×10⁻⁶ cm/s
COC(=O)c1cc(NC(=O)Cc2nc(N3CCOCC3)cc(=O)[nH]2)ccc1F,IC50,[8],175 nM
same,IC50,[3],1740 nM
same,IC50,[9],8140 nM
same,IC50,[10],4650 nM
same,IC50,[6],> 10000 nM
O=C(Cc1nc(N2CCOCC2)cc(=O)[nH]1)Nc1ccc(F)c([N+](=O)[O-])c1,IC50,[8],47 nM
same,IC50,[3],1260 nM
same,IC50,[9],4350 nM
same,IC50,[10],3360 nM
same,IC50,[6],> 10000 nM
Cn1c(CC(=O)Nc2ccccc2)nc(N2CCOCC2)cc1=O,IC50,[8],469 nM
same,IC50,[3],340 nM
same,IC50,[9],> 10000 nM
same,IC50,[10],4290 nM
same,IC50,[6],> 10000 nM
Cn1c(CC(=O)Nc2ccc(F)cc2)nc(N2CCOCC2)cc1=O,IC50,[8],244 nM
same,IC50,[3],110 nM
same,IC50,[9],> 10000 nM
same,IC50,[10],1470 nM
same,IC50,[6],> 10000 nM
Cn1c(CC(=O)Nc2ccc(F)c(F)c2)nc(N2CCOCC2)cc1=O,IC50,[8],262 nM
same,IC50,[3],100 nM
same,IC50,[9],8510 nM
same,IC50,[10],1770 nM
same,IC50,[6],> 10000 nM
Cn1c(CC(=O)Nc2ccc(F)c(Br)c2)nc(N2CCOCC2)cc1=O,IC50,[8],387 nM
same,IC50,[3],94 nM
same,IC50,[9],7610 nM
same,IC50,[10],2210 nM
same,IC50,[6],> 10000 nM
COc1cc(NC(=O)Cc2nc(N3CCOCC3)cc(=O)n2C)ccc1F,IC50,[8],104 nM
same,IC50,[3],100 nM
same,IC50,[9],> 10000 nM
same,IC50,[10],2400 nM
same,IC50,[6],> 10000 nM
